Here are results for 2 compounds from the M2OR odorant receptor database.

Holding throughout (details): stereoisomer not certain
In experiment [1] the test system is OR1A2 A108G K109N S155N. Put shortly:
(§1)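 Values were gathered from published papers (main text and supplementary material), with extra details requested from the original authors when needed, and checked for typos and inconsistencies. Each receptor–molecule pair is called responsive (active) if the original authors judged the measured signal statistically different from baseline, and non-responsive (inactive) otherwise. Assay methods varied by source, often transient mammalian cell-line luciferase assays. Recorded details include cell line, G-protein, co-transfected protein and tags.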

Experiment [2] concerns OR1A2 A108G K109N T154A S155N. The method, boiled down: as §1
The test system of experiment [3] is OR1A2 A108G K109N T154A. The method, boiled down:
as §1

Experiment [4] has as its system OR1A2 A108G K109N. The method, boiled down: as §1
The test system of experiment [5] is OR1A2 A108G T154A S155N. The method, boiled down:
as §1

Experiment [6] has as its system OR1A2 A108G. The method, boiled down: as §1
In experiment [7] the test system is OR1A2 K109N T154A S155N. Put shortly: as §1
Experiment [8] relates to OR1A2 K109N. The method, boiled down: as §1
Experiment [9] concerns OR1A2 S155N. Put shortly: as §1
For experiment [10], the system named is OR1A2 T154A S155N. The method, boiled down:
as §1

The test system of experiment [11] is OR1A2 T154A. Put shortly: as §1
In experiment [12] the test system is OR1A2 T254V. The method, boiled down: as §1
Experiment [13] relates to OR1A2 V205I. The method, boiled down:
as §1

Experiment [14] relates to OR1A2 V277T. Put shortly: as §1
In experiment [15] the test system is OR1D2. The method, boiled down:
as §1

Chain of OR1A2 S155N (as listed by the source, stated change not applied): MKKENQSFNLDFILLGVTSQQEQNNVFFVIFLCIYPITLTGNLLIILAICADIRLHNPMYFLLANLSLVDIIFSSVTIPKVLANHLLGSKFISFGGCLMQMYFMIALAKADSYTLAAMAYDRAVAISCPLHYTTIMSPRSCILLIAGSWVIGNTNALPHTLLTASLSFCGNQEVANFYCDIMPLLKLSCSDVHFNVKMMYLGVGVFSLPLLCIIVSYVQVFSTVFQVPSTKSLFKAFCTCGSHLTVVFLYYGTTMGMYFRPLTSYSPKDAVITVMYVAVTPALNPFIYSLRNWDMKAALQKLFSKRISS
Chain of OR1A2 T154A (as listed by the source, stated change not applied): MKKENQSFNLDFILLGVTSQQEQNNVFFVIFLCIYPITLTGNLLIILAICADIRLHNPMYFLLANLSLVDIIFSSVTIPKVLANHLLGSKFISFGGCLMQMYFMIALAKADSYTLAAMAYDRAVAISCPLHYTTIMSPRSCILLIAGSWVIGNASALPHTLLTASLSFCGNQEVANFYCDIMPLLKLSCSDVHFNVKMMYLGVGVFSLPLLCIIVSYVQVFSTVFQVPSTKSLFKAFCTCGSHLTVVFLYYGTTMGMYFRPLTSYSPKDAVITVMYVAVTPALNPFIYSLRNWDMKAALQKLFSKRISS
Chain of OR1A2 A108G (as listed by the source, stated change not applied): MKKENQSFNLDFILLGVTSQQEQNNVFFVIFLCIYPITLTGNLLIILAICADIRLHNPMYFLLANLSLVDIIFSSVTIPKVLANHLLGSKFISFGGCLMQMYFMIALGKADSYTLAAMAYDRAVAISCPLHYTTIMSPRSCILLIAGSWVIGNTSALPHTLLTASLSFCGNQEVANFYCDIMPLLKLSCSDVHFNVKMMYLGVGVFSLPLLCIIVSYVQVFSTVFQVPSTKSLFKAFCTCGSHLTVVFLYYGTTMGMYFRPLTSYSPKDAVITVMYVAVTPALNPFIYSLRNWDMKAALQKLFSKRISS
Chain of OR1D2 (as listed by the source): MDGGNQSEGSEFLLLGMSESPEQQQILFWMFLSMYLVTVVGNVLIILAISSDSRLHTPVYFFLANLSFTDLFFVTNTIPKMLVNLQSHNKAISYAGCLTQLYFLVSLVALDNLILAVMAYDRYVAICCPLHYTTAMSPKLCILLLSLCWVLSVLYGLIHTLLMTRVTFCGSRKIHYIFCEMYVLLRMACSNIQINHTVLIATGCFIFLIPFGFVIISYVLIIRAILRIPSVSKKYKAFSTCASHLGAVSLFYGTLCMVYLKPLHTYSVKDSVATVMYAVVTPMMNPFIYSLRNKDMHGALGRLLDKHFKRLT
Chain of OR1A2 K109N (as listed by the source, stated change not applied): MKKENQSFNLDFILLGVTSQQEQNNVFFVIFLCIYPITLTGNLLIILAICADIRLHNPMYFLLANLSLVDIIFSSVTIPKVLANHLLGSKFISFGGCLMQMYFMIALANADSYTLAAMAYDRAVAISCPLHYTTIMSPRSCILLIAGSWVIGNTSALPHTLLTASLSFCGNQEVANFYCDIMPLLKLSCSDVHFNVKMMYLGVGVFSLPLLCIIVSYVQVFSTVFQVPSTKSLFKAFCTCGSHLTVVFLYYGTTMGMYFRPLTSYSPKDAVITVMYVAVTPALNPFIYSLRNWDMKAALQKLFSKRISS
Chain of OR1A2 V277T (as listed by the source, stated change not applied): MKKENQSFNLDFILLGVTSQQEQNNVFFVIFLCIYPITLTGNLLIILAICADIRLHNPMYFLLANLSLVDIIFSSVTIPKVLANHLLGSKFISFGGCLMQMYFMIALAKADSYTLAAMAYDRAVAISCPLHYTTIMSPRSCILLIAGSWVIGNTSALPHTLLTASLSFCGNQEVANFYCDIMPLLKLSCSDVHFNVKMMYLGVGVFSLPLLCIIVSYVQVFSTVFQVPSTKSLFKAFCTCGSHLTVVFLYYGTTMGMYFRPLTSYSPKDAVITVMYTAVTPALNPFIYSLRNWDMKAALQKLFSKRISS
Chain of OR1A2 T254V (as listed by the source, stated change not applied): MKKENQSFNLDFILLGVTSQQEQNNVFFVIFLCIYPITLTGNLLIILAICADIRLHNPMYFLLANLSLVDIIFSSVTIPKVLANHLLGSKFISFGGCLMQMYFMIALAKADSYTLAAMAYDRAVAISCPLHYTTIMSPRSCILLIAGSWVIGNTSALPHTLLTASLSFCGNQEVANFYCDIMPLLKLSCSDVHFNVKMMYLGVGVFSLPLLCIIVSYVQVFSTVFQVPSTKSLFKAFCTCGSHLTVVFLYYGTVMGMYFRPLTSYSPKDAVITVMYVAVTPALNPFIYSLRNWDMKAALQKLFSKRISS
Chain of OR1A2 V205I (as listed by the source, stated change not applied): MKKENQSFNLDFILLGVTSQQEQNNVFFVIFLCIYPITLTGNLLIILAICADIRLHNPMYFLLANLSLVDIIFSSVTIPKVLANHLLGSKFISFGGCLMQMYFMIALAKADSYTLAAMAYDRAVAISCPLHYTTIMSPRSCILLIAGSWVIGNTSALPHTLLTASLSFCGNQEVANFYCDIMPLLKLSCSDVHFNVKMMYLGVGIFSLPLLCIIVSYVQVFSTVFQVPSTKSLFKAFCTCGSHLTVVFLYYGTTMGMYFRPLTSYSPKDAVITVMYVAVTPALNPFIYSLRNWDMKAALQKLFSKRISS

For the compound `CC(C)=CCCC(C)CCO` (stereo not given), the “odorant receptor agonist call” value in [1], in experiment [2], in experiment [3], in [4], in experiment [5] and in experiment [6] was “active” throughout. Besides, the “odorant receptor agonist call” value in experiment [7] and in [8] was “active” each time. Moreover, the “odorant receptor agonist call” value in experiment [9], in experiment [10], in experiment [11], in experiment [12], in experiment [13] and in experiment [14] was “inactive” each time.

`CC(C=O)Cc1ccc(C(C)(C)C)cc1` (stereo not given): in [15], the “odorant receptor agonist call” value was “inactive”.
